Measurements as given in ChEMBL document CHEMBL2021813, “Semisynthetic neoclerodanes as kappa opioid receptor probes” (Bioorg Med Chem, 2012).
pEC50, pKi: −log10 of the molar value.

Assays:
[1] = molecular target: T1, Kappa-type opioid receptor (Homo sapiens, UniProt P41145); test: Agonist activity at human recombinant kappa opioid receptor expressed in CHO cells assessed as [35S]GTP-gamma-S binding after 3 hrs by liquid scintillation counting; format: functional, cell-based
Procedure, shortened: (§1)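 hKOP-CHO membranes (50 μg protein) were incubated with 50 pM [35S]GTP-γ-S and 40 μM GDP. Final buffer was 50 mM Tris-HCl pH 7.4, 100 mM NaCl, 10 mM MgCl2, 1 mM EDTA, 1 mM DTT and 0.1% BSA. Incubation ran 3 hr at 25 °C. Nonspecific binding was set with 40 μM GTP-γ-S. Bound label was separated by vacuum filtration through GF/B and counted.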

Mu-type opioid receptor [2] = molecular target: T2, Mu-type opioid receptor (Homo sapiens, UniProt P35372); test: Displacement of [3H]DAMGO from human recombinant mu opioid receptor expressed in CHO cells after 2 hrs by liquid scintillation counting; format: cell-based
T2 sequence (P35372 whole entry): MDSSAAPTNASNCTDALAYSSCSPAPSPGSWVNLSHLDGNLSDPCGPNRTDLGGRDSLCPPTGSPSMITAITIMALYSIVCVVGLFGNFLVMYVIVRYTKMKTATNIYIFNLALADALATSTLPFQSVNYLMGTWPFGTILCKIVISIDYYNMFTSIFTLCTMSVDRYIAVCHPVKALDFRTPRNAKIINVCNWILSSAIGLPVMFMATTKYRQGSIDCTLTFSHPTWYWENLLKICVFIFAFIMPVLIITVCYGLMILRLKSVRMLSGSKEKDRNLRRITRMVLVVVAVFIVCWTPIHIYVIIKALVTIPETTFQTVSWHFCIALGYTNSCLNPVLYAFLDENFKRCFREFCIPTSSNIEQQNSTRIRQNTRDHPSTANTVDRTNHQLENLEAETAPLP
Procedure, shortened: (§2)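 Membranes from CHO cells stably transfected with human DOP, MOP or KOP receptor, in 50 mM Tris-HCl pH 7.4 with a protease inhibitor cocktail. The ~2 nM [3H]radioligand was displaced by 10 drug concentrations, in triplicate, for 2 hr at 25 °C, then filtered over GF/B. Nonspecific binding was set by 20 μM levallorphan (DADLE, DAMGO) or 1 μM (−)-U69,593 (U69,593). Ki (±SD) came from full curves, n=3.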

[3] = molecular target: T3, Delta-type opioid receptor (Homo sapiens, UniProt P41143); test: Displacement of [3H]DADLE from human recombinant delta opioid receptor expressed in CHO cells at 10 uM after 2 hrs by liquid scintillation counting; format: cell-based
T3 sequence (P41143 whole entry): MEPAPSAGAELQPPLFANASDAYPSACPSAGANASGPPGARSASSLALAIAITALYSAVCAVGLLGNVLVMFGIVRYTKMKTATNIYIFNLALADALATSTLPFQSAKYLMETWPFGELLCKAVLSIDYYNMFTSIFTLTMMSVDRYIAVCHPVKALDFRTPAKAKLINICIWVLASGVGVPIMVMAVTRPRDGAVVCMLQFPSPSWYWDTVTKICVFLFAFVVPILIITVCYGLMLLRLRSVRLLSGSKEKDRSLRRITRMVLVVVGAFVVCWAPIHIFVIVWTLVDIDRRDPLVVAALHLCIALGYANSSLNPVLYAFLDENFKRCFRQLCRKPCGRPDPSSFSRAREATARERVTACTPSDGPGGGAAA
Procedure, shortened: (§3)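 Radioligand (~2 nM) competition on human opioid receptor CHO membranes in Tris-HCl pH 7.4, 2 hr at 25 °C, with GF/B filtration and scintillation counting. Results are percent of control produced by a single test drug concentration, 1 μM or 10 μM as the line states. Nonspecific binding was set by 20 μM levallorphan (DADLE, DAMGO) or 1 μM (−)-U69,593 (U69,593).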

[4] = molecular target: T1, Kappa-type opioid receptor; test: Agonist activity at human recombinant kappa opioid receptor expressed in CHO cells assessed as [35S]GTP-gamma-S binding after 3 hrs by liquid scintillation counting relative to (-)U50488; format: functional, cell-based; procedure, shortened: as §1
[5] = molecular target: T3, Delta-type opioid receptor; test: Displacement of [3H]DADLE from human recombinant delta opioid receptor expressed in CHO cells after 2 hrs by liquid scintillation counting; format: cell-based; procedure, shortened: as §2
[6] = molecular target: T1, Kappa-type opioid receptor; test: Displacement of [3H]U69593 from human recombinant kappa opioid receptor expressed in CHO cells after 2 hrs by liquid scintillation counting; format: cell-based; procedure, shortened: as §2
Mu-type opioid receptor [7] = molecular target: T2, Mu-type opioid receptor; test: Displacement of [3H]DAMGO from human recombinant mu opioid receptor expressed in CHO cells at 10 uM after 2 hrs by liquid scintillation counting; format: cell-based; procedure, shortened: as §3
[8] = molecular target: T3, Delta-type opioid receptor; test: Displacement of [3H]DADLE from human recombinant delta opioid receptor expressed in CHO cells at 1 uM after 2 hrs by liquid scintillation counting; format: cell-based; procedure, shortened: as §3
Mu-type opioid receptor [9] = molecular target: T2, Mu-type opioid receptor; test: Displacement of [3H]DAMGO from human recombinant mu opioid receptor expressed in CHO cells at 1 uM after 2 hrs by liquid scintillation counting; format: cell-based; procedure, shortened: as §3
[10] = molecular target: T1, Kappa-type opioid receptor; test: Agonist activity at human recombinant kappa opioid receptor expressed in CHO cells assessed as calcium mobilization after 1 hrs by fluorescence analysis relative to U69593; format: functional, cell-based
Procedure, shortened: (§4)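 CHO cells stably expressing KOP receptor with Gαq16 were plated at 30,000 cells/well and grown overnight at 37 °C. They were loaded with Calcium 5 dye in HBSS with 20 mM HEPES, 0.25% BSA, 1% DMSO and probenecid for 1 h at 37 °C. Compounds were added at 10X after a ~17 sec baseline, and fluorescence (ex 485/em 525 nm) was read every 1.52 sec for 60 sec. EC50 and Emax are given ±SD.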

[11] = molecular target: T1, Kappa-type opioid receptor; test: Agonist activity at human recombinant kappa opioid receptor expressed in CHO cells assessed as calcium mobilization after 1 hrs by fluorescence analysis; format: functional, cell-based; procedure, shortened: as §4
[12] = molecular target: T1, Kappa-type opioid receptor; test: Displacement of [3H]U69593 from human recombinant kappa opioid receptor expressed in CHO cells at 10 uM after 2 hrs by liquid scintillation counting; format: cell-based; procedure, shortened: as §3
Rhesus monkey = test: In vivo binding affinity to kappa opioid receptor in iv dosed rhesus monkey assessed as rightward shift in serum prolactin level administered every 20 mins measured every 15 mins by immunoradiometric analysis; format: functional; settings: Macaca mulatta
Procedure, shortened: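 Chair-trained male rhesus monkeys received i.v. cumulative doses rising in 0.5 log steps every 20 min. Blood was sampled 15 min after each dose, after two baseline samples at −10 and −5 min. Serum prolactin was expressed as change from each subject's pre-injection baseline, as mean ±SEM. ED50 came from linear regression of mean dose-effect points spanning the ED50.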

T1 sequence (P41145 whole entry): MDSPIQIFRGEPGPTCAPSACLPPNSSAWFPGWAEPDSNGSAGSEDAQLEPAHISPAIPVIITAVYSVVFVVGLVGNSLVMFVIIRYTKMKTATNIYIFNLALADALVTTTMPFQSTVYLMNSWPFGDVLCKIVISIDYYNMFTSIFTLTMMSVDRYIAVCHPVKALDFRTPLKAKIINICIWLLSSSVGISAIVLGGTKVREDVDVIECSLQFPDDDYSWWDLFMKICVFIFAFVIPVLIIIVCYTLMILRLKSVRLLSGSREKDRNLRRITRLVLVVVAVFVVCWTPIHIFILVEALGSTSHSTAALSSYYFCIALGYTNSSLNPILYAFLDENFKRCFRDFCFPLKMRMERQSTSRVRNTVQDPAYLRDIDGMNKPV

SMILES | pEC50 [1] | pKi (Mu-type opioid receptor [2]) | Activity [3] [%] | Emax [4] [%] | pKi [5] | pKi [6] | Activity (Mu-type opioid receptor [7]) [%] | Activity [8] [%] | Activity (Mu-type opioid receptor [9]) [%] | Emax [10] [%] | pEC50 [11] | Activity [12] [%] | ED50 (Rhesus monkey) [mg/kg]
COC(=O)[C@@H]1C[C@H](OC(C)=O)C(=O)[C@H]2[C@@]1(C)CC[C@H]1C(=O)O[C@H](C(=O)c3ccsc3)C[C@]21C | 6.21 | 5.60 | 88 | 88 | < 5.00 | 7.51 |  |  |  |  |  |  | 
COC(=O)[C@@H]1C[C@H](OC(C)=O)C(=O)[C@H]2[C@@]1(C)CC[C@H]1C(=O)O[C@H](C(=O)c3ccc(O)cc3)C[C@]21C |  | < 5.00 | 100 |  | < 5.00 | 5.07 | 93 |  |  |  |  |  | 
COC(=O)[C@@H]1C[C@H](OC(C)=O)C(=O)[C@H]2[C@@]1(C)CC[C@H]1C(=O)O[C@H](C(=O)c3cccc(C(F)(F)F)c3)C[C@]21C |  | 5.47 |  |  | < 6.00 | 5.65 |  | 46 |  |  |  |  | 
COC(=O)[C@@H]1C[C@H](OC(C)=O)C(=O)[C@H]2[C@@]1(C)CC[C@H]1C(=O)O[C@H](C(=O)c3cc4ccccc4s3)C[C@]21C |  | < 5.00 | 95 |  | < 5.00 | 5.04 | 58 |  |  |  |  |  | 
COC(=O)[C@@H]1C[C@H](OC(C)=O)C(=O)[C@H]2[C@@]1(C)CC[C@H]1C(=O)O[C@H](C(=O)c3ccc(OC)cc3)C[C@]21C |  | < 5.00 |  |  | < 5.00 | < 5.00 | 74 | 81 |  |  |  |  | 
COC(=O)[C@@H]1C[C@H](OC(C)=O)C(=O)[C@H]2[C@@]1(C)CC[C@H]1C(=O)O[C@H](C(=O)c3cccs3)C[C@]21C | 5.79 | < 5.00 | 99 | 95 | < 5.00 | 7.44 | 65 |  |  |  |  |  | 
COC(=O)[C@@H]1C[C@H](OC(C)=O)C(=O)[C@H]2[C@@]1(C)CC[C@H]1C(=O)O[C@H](C(=O)c3cccc(OC(F)(F)F)c3)C[C@]21C |  | 5.32 |  |  | < 6.00 | < 5.00 |  | 37 |  |  |  |  | 
COC(=O)[C@@H]1C[C@H](OC(C)=O)C(=O)[C@H]2[C@@]1(C)CC[C@H]1C(=O)O[C@H](C(=O)c3csc4ccccc34)C[C@]21C |  | < 6.00 |  |  | < 6.00 | < 5.00 |  | 56 | 60 |  |  |  | 
C/C=C\C(=O)[C@@H]1C[C@]2(C)[C@H]3C(=O)[C@@H](OC(C)=O)C[C@@H](C(=O)OC)[C@]3(C)CC[C@H]2C(=O)O1 |  | < 5.77 |  |  | < 5.30 | 6.49 |  |  |  |  |  |  | 
COC(=O)[C@@H]1C[C@H](OC(C)=O)C(=O)[C@H]2[C@@]1(C)CC[C@H]1C(=O)O[C@H](C(=O)c3cccc(C#N)c3)C[C@]21C |  | < 6.00 |  |  | < 5.00 | 6.66 |  | 68 | 61 |  |  |  | 
COC(=O)[C@@H]1C[C@H](OC(C)=O)C(=O)[C@H]2[C@@]1(C)CC[C@H]1C(=O)O[C@H](/C=C/c3ccoc3)C[C@]21C |  | < 5.00 | 66 |  | < 5.00 | 5.95 | 78 |  |  |  |  |  | 
COC(=O)[C@@H]1C[C@H](OC(C)=O)C(=O)[C@H]2[C@@]1(C)CC[C@H]1C(=O)O[C@H](c3ccco3)C[C@]21C | 6.85 | < 6.00 |  | 104 | < 5.00 |  |  | 99 | 81 | 97 | 7.91 |  | 
COC(=O)[C@@H]1C[C@H](OC(C)=O)C(=O)[C@H]2[C@@]1(C)CC[C@H]1C(=O)O[C@H](C(=O)c3ccccc3O)C[C@]21C |  | 5.44 | 94 |  | < 5.00 | 6.30 |  |  |  |  |  |  | 
COC(=O)[C@@H]1C[C@H](OC(C)=O)C(=O)[C@H]2[C@@]1(C)CC[C@H]1C(=O)O[C@H](C(=O)c3cccc(O)c3)C[C@]21C |  | < 6.00 | 80 |  | < 5.00 | 6.96 |  |  | 55 |  |  |  | 
COC(=O)[C@@H]1C[C@H](OC(C)=O)C(=O)[C@H]2[C@@]1(C)CC[C@H]1C(=O)O[C@H](C(=O)c3ccccc3OC)C[C@]21C |  | < 5.00 |  |  | < 5.00 | 5.97 | 53 | 87 |  |  |  |  | 
COC(=O)[C@@H]1C[C@H](OC(C)=O)C(=O)[C@H]2[C@@]1(C)CC[C@H]1C(=O)O[C@H](C(=O)c3cc4ccccc4o3)C[C@]21C |  | < 5.00 | 91 |  | < 5.00 | < 5.00 | 100 |  |  |  |  | 92 | 
COC(=O)[C@@H]1C[C@H](OC(C)=O)C(=O)[C@H]2[C@@]1(C)CC[C@H]1C(=O)O[C@@H](c3ccoc3)C[C@]21C [12-EPI-SALVINORIN A] |  |  | 74 |  |  |  | 72 |  |  |  |  |  | 0.038
COC(=O)[C@@H]1C[C@H](OC(C)=O)C(=O)[C@H]2[C@@]1(C)CC[C@H]1C(=O)O[C@H](c3ccoc3)C[C@]21C [SALVINORIN A] |  |  |  |  |  |  |  |  |  |  |  |  | 0.0037
COC(=O)[C@@H]1C[C@H](OC(C)=O)C(=O)[C@H]2[C@@]1(C)CC[C@H]1C(=O)O[C@H](C(=O)c3ccco3)C[C@]21C | 5.67 | 5.01 | 91 | 92 | < 5.00 | 7.10 |  |  |  |  |  |  | 
COC(=O)[C@@H]1C[C@H](OC(C)=O)C(=O)[C@H]2[C@@]1(C)CC[C@H]1C(=O)O[C@H](C(=O)c3ccoc3)C[C@]21C |  | < 5.00 | 95 |  | < 5.00 | 6.82 | 66 |  |  |  |  |  | 
COC(=O)[C@@H]1C[C@H](OC(C)=O)C(=O)[C@H]2[C@@]1(C)CC[C@H]1C(=O)O[C@H](C(=O)c3cccc(C(N)=O)c3)C[C@]21C | 6.14 | < 5.00 |  | 92 | < 5.00 | 7.40 |  | 52 | 84 | 97 | 7.12 |  | 
COC(=O)[C@@H]1C[C@H](OC(C)=O)C(=O)[C@H]2[C@@]1(C)CC[C@H]1C(=O)O[C@H](C(=O)c3cccc(OC)c3)C[C@]21C |  | 5.51 |  |  | < 5.00 | 6.54 |  | 77 |  |  |  |  | 
